Results on two compounds are retold here after ChEMBL document CHEMBL4330142, “Eupatoriopicrin Inhibits Pro-inflammatory Functions of Neutrophils via Suppression of IL-8 and TNF-alpha Production and p38 and ERK 1/2 MAP Kinases” (J Nat Prod, 2019).

Assay [1] has as its system Neutrophil. The experiment in a line: Inhibition of LPS-stimulated TNFalpha production in human neutrophils at 2.5 uM after 24 hrs by ELISA. Type of assay: functional, cell-based. In short, it runs like this:
(§1)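 Human neutrophils were preincubated with compound, then LPS-stimulated. TNF-α in the culture medium was measured by ELISA 24 h after LPS. Three separate experiments used neutrophils from independent donors, each assayed in duplicate; mean ± SEM; Dunnett's test versus the stimulated control.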
On the technique in general: An ELISA detects its analyte on a solid surface through an enzyme-linked reagent.

For assay [2], the system named is Neutrophil. The experiment in a line: Inhibition of LPS-induced delay of apoptosis in human neutrophils assessed as necrotic cells at 2.5 uM preincubated for 1 hr followed by LPS stimulation and measured after 24 hrs by Annexin V-FITC/propidium iodide staining based flow cytometry (reference value: 2.1 +/- 0.4%). The format is functional. Also on record: scale not given: the % may be the effect or the level left.

Assay [3] is described as follows: Anti-inflammatory activity in human PMN assessed as inhibition of fMLP/cytochalasin A-induced CD11b/CD18 expression by measuring CD11b/CD18 expression level at 50 uM preincubated for 30 mins followed by fMLP/cytochalasin A addition and measured after 30 mins by flow cytometry relative to control. The format is functional. On the set-up: scale not given: the % may be the effect or the level left. In short, it runs like this: (§2)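 Neutrophils preincubated with compound before stimulation with cytochalasin A combined with f-MLP; surface CD11b expression read by flow cytometry. Compounds from 10 mM DMSO stock diluted in buffer or RPMI 1640. Mean ± SEM of three experiments on neutrophils from independent donors, Dunnett's post hoc test versus stimulated control.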
On the technique in general: Flow cytometry measures light scatter and fluorescence of single cells or particles in a stream.

In assay [4] the test system is Neutrophil. The assay can be described thus: Inhibition of LPS-induced delay of apoptosis in human neutrophils assessed as viable cells at 2.5 uM preincubated for 1 hr followed by LPS stimulation and measured after 24 hrs by Annexin V-FITC/propidium iodide staining based flow cytometry (reference value: 75.4 +/- 1.1%). The format is functional. To be noted: read-out: Activity.

Assay [5] relates to Neutrophil. The assay can be described thus: Inhibition of LPS-stimulated IL-8 production in human neutrophils at 2.5 uM after 24 hrs by ELISA. The format is functional, cell-based.
Assay [6] deals with Neutrophil. The assay can be described thus: Inhibition of LPS-stimulated TNFalpha production in human neutrophils at 50 uM after 24 hrs by ELISA. The format is functional, cell-based. In short, it runs like this: as §1
Assay [7] has as its system Neutrophil. The assay can be described thus: Inhibition of LPS-induced delay of apoptosis in human neutrophils assessed as late apoptotic cells at 2.5 uM preincubated for 1 hr followed by LPS stimulation and measured after 24 hrs by Annexin V-FITC/propidium iodide staining based flow cytometry (reference value: 9.5 +/- 1.8%). The format is functional. On the set-up: scale not given: the % may be the effect or the level left.

Assay [8] can be described thus: Anti-inflammatory activity in human PMN assessed as inhibition of fMLP/cytochalasin A-induced CD11b/CD18 expression by measuring CD11b/CD18 expression level at 2.5 uM preincubated for 30 mins followed by fMLP/cytochalasin A addition and measured after 30 mins by flow cytometry relative to control. Type of assay: functional. Also on record: scale not given: the % may be the effect or the level left. The gist of the method:
as §2

Assay [9] has as its system Neutrophil. The assay can be described thus: Inhibition of LPS-induced delay of apoptosis in human neutrophils assessed as early apoptotic cells at 2.5 uM preincubated for 1 hr followed by LPS stimulation and measured after 24 hrs by Annexin V-FITC/propidium iodide staining based flow cytometry (reference value: 13 +/- 1.9%). Type of assay: functional. On the set-up: scale not given: the % may be the effect or the level left.

Assay [10] has as its system Neutrophil. The experiment in a line: Inhibition of fMLP/cytochalasin A-stimulated elastase release in human neutrophils assessed as elastase level at 50 uM preincubated for 15 mins followed by fMLP/cytochalasin A stimulation and measured after 15 mins by SAAVNA substrate based spectrophotometric method (reference value: 100%). On the set-up: scale not given: the % may be the effect or the level left.

A further assay is filed under the species Homo sapiens. The experiment in a line: Anti-inflammatory activity in human PMN assessed as inhibition of fMLP/cytochalasin A-induced CD11b/CD18 expression at 2.5 uM preincubated for 30 mins followed by fMLP/cytochalasin A addition and measured after 30 mins by flow cytometry. Type of assay: functional. In short, it runs like this:
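Freshly isolated human PMNs were preincubated with compound, then stimulated with cytochalasin A plus f-MLP. Surface CD11b was read by FACS relative to the stimulated control. Three separate experiments used neutrophils from independent donors; mean ± SEM. Compounds came from 10 mM DMSO stocks diluted in Ca2+-free HBSS/PBS pH 7.4 or RPMI 1640.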

Active and inactive are the calls of the source. The rule behind the calls is not given here.

On to `CC[C@H]1OC(=O)[C@H](C)[C@@H](O[C@H]2C[C@@](C)(OC)[C@@H](O)[C@H](C)O2)[C@H](C)[C@@H](O[C@@H]2O[C@H](C)C[C@H](N(C)C)[C@H]2O)[C@](C)(OC)C[C@@H](C)C(=O)[C@H](C)[C@@H](O)[C@]1(C)O` [CLARITHROMYCIN], for which the inhibition result in the assay on Neutrophil [1] was “inactive”. Besides, the Activity is listed as 1.1% in the assay with Neutrophil [2]; 31.5% in [3]; 13.3% with Neutrophil [7]; 67.7% in assay [8]; 33.7% in the assay on Neutrophil [9]; 39% with Neutrophil [10]. Further, in the assay with Neutrophil [4], the viability at 2.5 µM is 49.8%. The inhibition entry in the assay on Neutrophil [5] and with Neutrophil [6] was “Active” throughout.
Consider `O=c1c(O)c(-c2ccc(O)c(O)c2)oc2cc(O)cc(O)c12` [QUERCETIN], for which the inhibition result in the assay with Neutrophil [1] and in the assay listed under Homo sapiens was “inactive” throughout. Also, the Activity is recorded as 1% in the assay on Neutrophil [2], 15.4% in the assay on Neutrophil [7], 27% in the assay on Neutrophil [9] and 26.6% in the assay with Neutrophil [10]. Further, the viability at 2.5 µM with Neutrophil [4] is 58.8%. For the same compound, the inhibition entry in the assay with Neutrophil [6] was “Active”.
